Measurements pooled from the literature.
CA2: Carbonic anhydrase 2 (CA2, Homo sapiens, UniProt P00918)
CA1: Carbonic anhydrase 1 (CA1, Homo sapiens, UniProt P00915)
ADRA2A: Alpha-2A adrenergic receptor (ADRA2A, Homo sapiens, UniProt P08913)

The Ki of `OC1CCN(c2ccc(/C=N/NC(=S)Nc3cccc(Cl)c3Cl)cc2)CC1` is reported as 0.271 µM (CA2; enzyme activity; inhibitor).
With `CC1=C(/C=C/C(C)=C/C=C/C(C)=C\C(=O)O)C(C)(C)CCC1` the Ki was 5.75 µM (CA1; enzyme activity; inhibitor).
With `CCN1/C(=C/C(C)=O)Sc2ccc(F)cc21` the Ki was 50.3 µM (ADRA2A; ligand displacement; radioligand).
With `O=C(NCc1cn(-c2ccc(Cl)cc2)nn1)c1ccc(=O)oc1` the Ki was > 100 µM (CA1; enzyme activity; inhibitor; stopped-flow).
`NS(=O)(=O)c1cnc(NC(=O)CC2CCCCC2)s1` gave a Ki of 1.58 µM (CA1; enzyme activity; inhibitor; stopped-flow).
`Cc1cc(Oc2ncccc2CN2CCN(c3ccccc3C(F)(F)F)CC2)ccc1-c1c(C)c(=O)[nH]c(=O)n1C` has a Ki of 0.175 µM (ADRA2A; ligand displacement; radioligand).
`CCOCCn1c(C2CCN(CCc3ccc(C(C)(C)C(=O)O)cc3)CC2)nc2ccccc21` gave a Ki of 9.53 µM (CA1; enzyme activity; inhibitor).
With `Cc1cc(Oc2ncccc2CN2CCN(c3ccccc3C)CC2)ccc1-c1c(C)c(=O)[nH]c(=O)n1C` the Ki was 0.0594 µM (ADRA2A; ligand displacement; radioligand).
The Ki of `O=C(O)COCCN1CCN(C(c2ccccc2)c2ccc(Cl)cc2)CC1` (stereo not drawn) is reported as 9.9 µM (CA1; enzyme activity; inhibitor).
`Cc1cc(Oc2ncccc2CN2CCN(Cc3ccccc3Cl)CC2)ccc1-c1c(C)c(=O)[nH]c(=O)n1C` gave a Ki of 0.0812 µM (ADRA2A; ligand displacement; radioligand).
For `Nc1ccc(S(=O)(=O)c2ccc(N)cc2)cc1`, the Ki was 11.6 µM (CA1; enzyme activity; inhibitor).
`NS(=O)(=O)c1nnc(NC(=O)C2CCC3(CCCCC3)C2)s1` (stereo not drawn) has a Ki of 0.22 µM (CA1; enzyme activity; inhibitor; stopped-flow).
For `C#CCOC(=O)c1ccc(=O)oc1`, the Ki was > 100 µM (CA1; enzyme activity; inhibitor; stopped-flow).
`CC(C)(C(=O)O)c1ccc(C(O)CCCN2CCC(C(O)(c3ccccc3)c3ccccc3)CC2)cc1` (stereo not drawn) has a Ki of 17.9 µM (CA2; enzyme activity; inhibitor; absorbance).
`Cc1cc(Oc2ncccc2CN2CCN(c3ccc(F)c(F)c3)CC2)ccc1-c1c(C)c(=O)[nH]c(=O)n1C` has a Ki of 0.418 µM (ADRA2A; ligand displacement; radioligand).
For `O=C(NCc1cn(-c2ccccc2)nn1)c1ccc(=O)oc1`, the Ki was > 100 µM (CA1; enzyme activity; inhibitor; stopped-flow).
The Ki of `Cc1cc(Oc2ncccc2CN2CCN(c3ccccn3)CC2)ccc1-c1c(C)c(=O)[nH]c(=O)n1C` is reported as 0.123 µM (ADRA2A; ligand displacement; radioligand).
`Cc1ccc(OC(=O)c2ccc(=O)oc2)cc1` gave a Ki of > 100 µM (CA1; enzyme activity; inhibitor; stopped-flow).
For `NS(=O)(=O)c1nnc(NC(=O)C2CCC3(CCCC3)CC2)s1`, the Ki was 0.0594 µM (CA2; enzyme activity; inhibitor; stopped-flow).
`C[C@H]1c2cccc(O)c2C(=O)C2=C(O)[C@]3(O)C(=O)C(C(N)=O)=C(O)[C@@H](N(C)C)[C@@H]3[C@@H](O)[C@@H]21` has a Ki of 8.51 µM (CA1; enzyme activity; inhibitor).
With `Cc1cc(Oc2ncccc2CN2CCN(c3ccc(Br)cc3)CC2)ccc1-c1c(C)c(=O)[nH]c(=O)n1C` the Ki was 0.841 µM (ADRA2A; ligand displacement; radioligand).
`CN(C/C=C/C#CC(C)(C)C)Cc1cccc2ccccc12` has a Ki of 20.3 µM (CA2; enzyme activity; inhibitor; absorbance).
`Cc1ccc(-n2cc(COC(=O)c3ccc(=O)oc3)nn2)cc1` has a Ki of > 100 µM (CA1; enzyme activity; inhibitor; stopped-flow).
`Cc1ccc(CCC(=O)Nc2nnc(S(N)(=O)=O)s2)cc1` gave a Ki of 0.0118 µM (CA2; enzyme activity; inhibitor; stopped-flow).
For `Cc1cc(Oc2ncccc2CN2CCN(c3ccccc3[N+](=O)[O-])CC2)ccc1-c1c(C)c(=O)[nH]c(=O)n1C`, the Ki was 0.146 µM (ADRA2A; ligand displacement; radioligand).
For `CC1(C)CCN(CC(=O)Nc2nnc(S(N)(=O)=O)s2)CC1`, the Ki was 0.0311 µM (CA2; enzyme activity; inhibitor; stopped-flow).
For `Cc1cc(Oc2ncccc2CN2CCN(c3ccc([N+](=O)[O-])cc3C(F)(F)F)CC2)ccc1-c1c(C)c(=O)[nH]c(=O)n1C`, the Ki was 2.11 µM (ADRA2A; ligand displacement; radioligand).
